The source made the active and inactive calls. The rule behind the calls is not given here.
How the values were obtained:
Coagulation factor XI [1] = target: T1, Coagulation factor XI (Homo sapiens, UniProt P03951); assay: Inhibition of human factor 11a using S2366 as substrate after 10 mins by spectrophotometry
Outline: (§1)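 FXIa at 0.765 nM (final) preincubated 10 min at 37 °C with compound (12 serial dilutions) in 50 mM Tris-HCl pH 7.4, 150 mM NaCl, 0.1% PEG8000, 0.02% Tween80. S2366 (345 μM final) then added. Initial rate read at 405 nm. Fractional residual activity fit to a logistic equation for IC50, Hill slope and ΔY.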

Coagulation factor XI [2] = target: T1, Coagulation factor XI; assay: Inhibition of human factor 11a using S2366 as substrate assessed as residual protease activity after 10 mins by spectrophotometry; outline: as §1
Coagulation factor XI [3] = target: T1, Coagulation factor XI; assay: Binding affinity to human factor 11a-DEGR by spectrofluorometry
Outline: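 Fluorescence titration of active-site dansylated FXIa (FXIa-DEGR, 250 nM) with aliquots of sulfated QAO in 50 mM Tris-HCl pH 7.4, 150 mM NaCl, 0.1% PEG8000 at 37 °C. Emission monitored at 547 nm (λex 345 nm). Change in fluorescence fit to the Hill equation to give apparent KD.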

HEK293 [4] = assay: Inhibition of human recombinant factor 11a catalytic domain Lys529Ala/Arg530Ala/Arg532Ala triple mutant transfected in HEK293 cells using S2366 as substrate assessed as residual protease activity at 3 uM after 10 mins by spectrophotometry
Outline: (§2)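 Full-length wild-type FXIa, FXIa catalytic domain, and the Lys529Ala/Arg530Ala/Arg532Ala catalytic domain mutant were recombinant proteins from stably transfected HEK-293 cells, activated with FXIIa. Residual activity was measured by S2366 hydrolysis with 3 μM compound, with or without 30 μM Polybrene.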

Coagulation factor XI [5] = target: T1, Coagulation factor XI; assay: Inhibition of human recombinant factor 11a catalytic domain transfected in HEK293 cells using S2366 as substrate assessed as residual protease activity at 3 uM after 10 mins by spectrophotometry; outline: as §2
Coagulation factor XI [6] = target: T1, Coagulation factor XI; assay: Inhibition of human wild type full length factor 11a transfected in HEK293 cells using S2366 as substrate assessed as residual protease activity at 3 uM after 10 mins by spectrophotometry; outline: as §2
HEK293 [7] = assay: Inhibition of human recombinant factor 11a catalytic domain Lys535Ala/Lys539Ala double mutant transfected in HEK293 cells; assay type: cell-based
Homo sapiens [8] = species: Homo sapiens; assay: Ratio of IC50 for human recombinant factor 11a catalytic domain Lys529Ala/Arg530Ala/Arg532Ala triple mutant to IC50 for human recombinant factor XIa catalytic domain
Outline: (§3)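 Recombinant FXI catalytic domain constructs (wild type, Arg530Ala, Lys529Ala/Arg530Ala/Arg532Ala) were expressed stably in HEK-293 cells. […] Inhibition was measured by S2366 hydrolysis in 50 mM Tris-HCl pH 7.4, 150 mM NaCl, 0.1% PEG8000, 0.02% Tween80 at 37 °C. Dose-response data were fit to the logistic equation.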

Homo sapiens [9] = species: Homo sapiens; assay: Ratio of IC50 for human recombinant factor 11a catalytic domain Arg530Ala mutant to IC50 for human recombinant factor XIa catalytic domain; outline: as §3
Coagulation factor XI [10] = target: T1, Coagulation factor XI; assay: Inhibition of human recombinant factor 11a catalytic domain; outline: as §3
Plasma = assay: Anticoagulant activity in human plasma assessed as concentration required to double activated partial thromboplastin time; assay type: functional
Outline: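 Citrated pooled normal human plasma. APTT: 10 μL compound mixed with 90 μL plasma and 100 μL prewarmed APTT reagent (0.2% ellagic acid), incubated 4 min at 37 °C, then clotting started with 100 μL prewarmed 25 mM CaCl2. Vehicle control was deionized water and/or organic vehicle. Clot time was read on a fibrometer. Data fit to a quadratic trend line to get the concentration doubling clotting time. Run in duplicate.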

[11] = target: Chymotrypsinogen A (Bos taurus) (UniProt P00766); assay: Inhibition of bovine alpha-chymotrypsin assessed as residual protease activity at 500 uM after 10 mins by spectrophotometry
[12] = target: T2, Serine protease 1 (Bos taurus) (UniProt P00760); assay: Inhibition of bovine trypsin assessed as residual protease activity at 500 uM after 10 mins by spectrophotometry
T2 sequence (whole entry): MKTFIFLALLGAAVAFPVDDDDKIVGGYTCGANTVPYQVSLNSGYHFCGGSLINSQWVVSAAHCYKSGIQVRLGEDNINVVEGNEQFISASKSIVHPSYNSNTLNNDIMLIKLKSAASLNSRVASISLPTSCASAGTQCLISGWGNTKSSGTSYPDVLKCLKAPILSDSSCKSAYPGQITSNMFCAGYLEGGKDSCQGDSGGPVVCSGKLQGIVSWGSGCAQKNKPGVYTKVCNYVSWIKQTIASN

[13] = target: Coagulation factor X (Homo sapiens) (UniProt P00742); assay: Inhibition of human factor 10a assessed as residual protease activity at 500 uM after 10 mins by spectrophotometry
[14] = target: Prothrombin (Homo sapiens) (UniProt P00734); assay: Inhibition of human thrombin assessed as residual protease activity at 500 uM after 10 mins by spectrophotometry

Chain of Coagulation factor X (Homo sapiens) (P00742 41-179 limits assumed): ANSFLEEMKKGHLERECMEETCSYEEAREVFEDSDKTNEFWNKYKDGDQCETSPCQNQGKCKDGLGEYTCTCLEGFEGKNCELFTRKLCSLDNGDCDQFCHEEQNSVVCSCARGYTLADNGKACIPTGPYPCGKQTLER
Chain of Coagulation factor X (Homo sapiens) (P00742 235-488 limits assumed): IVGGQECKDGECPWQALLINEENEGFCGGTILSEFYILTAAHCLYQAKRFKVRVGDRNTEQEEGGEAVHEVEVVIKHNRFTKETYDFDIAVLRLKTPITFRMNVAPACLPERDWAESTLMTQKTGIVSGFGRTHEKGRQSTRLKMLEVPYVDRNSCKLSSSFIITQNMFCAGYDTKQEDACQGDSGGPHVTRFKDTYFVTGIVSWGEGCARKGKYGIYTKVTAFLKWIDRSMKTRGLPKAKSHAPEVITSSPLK
T1 sequence (P03951 19-387 limits assumed): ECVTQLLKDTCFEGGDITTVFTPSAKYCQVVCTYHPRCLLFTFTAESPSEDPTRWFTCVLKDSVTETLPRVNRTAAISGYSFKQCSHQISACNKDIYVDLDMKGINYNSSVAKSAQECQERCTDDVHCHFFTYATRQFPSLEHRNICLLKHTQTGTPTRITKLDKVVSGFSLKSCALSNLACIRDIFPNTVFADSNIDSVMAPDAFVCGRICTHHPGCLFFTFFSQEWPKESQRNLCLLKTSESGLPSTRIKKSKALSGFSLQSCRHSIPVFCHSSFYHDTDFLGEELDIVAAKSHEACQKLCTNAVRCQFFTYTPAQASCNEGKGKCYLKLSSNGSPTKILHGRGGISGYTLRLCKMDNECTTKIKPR
T1 sequence (P03951 388-625 limits assumed): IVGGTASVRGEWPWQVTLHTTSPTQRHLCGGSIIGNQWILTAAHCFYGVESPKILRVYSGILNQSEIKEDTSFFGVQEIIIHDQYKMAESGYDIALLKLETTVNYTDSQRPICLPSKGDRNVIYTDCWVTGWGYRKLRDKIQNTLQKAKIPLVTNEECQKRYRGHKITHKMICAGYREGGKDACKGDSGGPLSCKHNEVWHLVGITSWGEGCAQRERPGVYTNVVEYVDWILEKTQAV

Row | IC50 (Coagulation factor XI [1]) [µM] | Efficacy (Coagulation factor XI [2]) [%] | SMILES | other results
1 | 273 | 91 | CC(=O)Oc1cc(OS(=O)(=O)O)cc(-c2nc3ccccc3c(=O)n2CCCCn2cc(Cn3c(-c4cc(OS(=O)(=O)O)cc(OS(=O)(=O)O)c4)nc4ccccc4c3=O)nn2)c1 | 
2 | 213 | 93 | O=c1c2ccccc2nc(-c2cccc(OS(=O)(=O)O)c2)n1CCCCn1cc(Cn2c(-c3cc(OS(=O)(=O)O)cc(OS(=O)(=O)O)c3)nc3ccccc3c2=O)nn1 | 
3 | 182 | 88 | COc1cc(-c2nc3ccccc3c(=O)n2CCCCn2cc(Cn3c(-c4cccc(OS(=O)(=O)O)c4)nc4ccccc4c3=O)nn2)ccc1OS(=O)(=O)O | 
4 | 153 | 96 | CC(=O)Oc1cc(OS(=O)(=O)O)cc(-c2nc3ccccc3c(=O)n2CCCCn2cc(Cn3c(-c4cc(O)cc(OS(=O)(=O)O)c4)nc4ccccc4c3=O)nn2)c1 | 
5 | 52 | 97 | O=c1c2ccccc2nc(-c2ccc(OS(=O)(=O)O)cc2)n1CCCCCCn1cc(Cn2c(-c3ccc(OS(=O)(=O)O)cc3)nc3ccccc3c2=O)nn1 | Kd (Coagulation factor XI [3]): 38 µM; Activity (HEK293 [4]): 4.9%; Activity (Coagulation factor XI [5]): 6.3%; Activity (Coagulation factor XI [6]): 4.2%; inhibition (HEK293 [7]): Active; Ratio IC50 (Homo sapiens [8]): 5; Ratio IC50 (Homo sapiens [9]): 2; inhibition (Coagulation factor XI [10]): Active; 2aPTT (Plasma): 950 µM; inhibition [11]: inactive; inhibition [12]: inactive; inhibition [13]: inactive; inhibition [14]: inactive
6 | 216 | 50 | COc1cc(-c2nc3ccccc3c(=O)n2CCCCn2cc(COc3cc(-c4oc5cc(OS(=O)(=O)O)cc(OC)c5c(=O)c4OS(=O)(=O)O)ccc3OS(=O)(=O)O)nn2)ccc1OS(=O)(=O)O | 
7 | > 1000 |  | O=c1c2ccccc2nc(-c2cc(OS(=O)(=O)O)cc(OS(=O)(=O)O)c2)n1CCCCn1cc(Cn2c(-c3cc(OS(=O)(=O)O)cc(OS(=O)(=O)O)c3)nc3ccccc3c2=O)nn1 | 
8 | 139 | 95 | COc1cc(-c2nc3ccccc3c(=O)n2CCCCn2cc(Cn3c(-c4ccc(OS(=O)(=O)O)c(OC)c4)nc4ccccc4c3=O)nn2)ccc1OS(=O)(=O)O | 
9 | 407 | 90 | COc1cc(OS(=O)(=O)O)cc2oc(-c3ccc(OS(=O)(=O)O)c(OCc4cn(CCCCn5c(-c6cc(OC(C)=O)cc(OS(=O)(=O)O)c6)nc6ccccc6c5=O)nn4)c3)c(OS(=O)(=O)O)c(=O)c12 | 
10 | 305 | 98 | O=c1c2ccccc2nc(-c2ccc(OS(=O)(=O)O)cc2)n1Cc1cn(CCn2cc(Cn3c(-c4ccc(OS(=O)(=O)O)cc4)nc4ccccc4c3=O)nn2)nn1 | 
11 | 59 | 89 | O=c1c2ccccc2nc(-c2ccc(OS(=O)(=O)O)cc2)n1CCCCCn1cc(Cn2c(-c3ccc(OS(=O)(=O)O)cc3)nc3ccccc3c2=O)nn1 | Kd (Coagulation factor XI [3]): 37 µM; 2aPTT (Plasma): 1062 µM; inhibition [11]: inactive; inhibition [12]: inactive; inhibition [13]: inactive; inhibition [14]: inactive
12 | > 1000 |  | COc1cc(OS(=O)(=O)O)cc2oc(-c3ccc(OS(=O)(=O)O)c(OCc4cn(CCCCn5c(-c6cccc(OS(=O)(=O)O)c6)nc6ccccc6c5=O)nn4)c3)c(OS(=O)(=O)O)c(=O)c12 | 
13 | 102 | 100 | O=c1c2ccccc2nc(-c2cccc(OS(=O)(=O)O)c2)n1CCCCn1cc(Cn2c(-c3cccc(OS(=O)(=O)O)c3)nc3ccccc3c2=O)nn1 | 
14 | > 1000 |  | CC(=O)Oc1cccc(-c2nc3ccccc3c(=O)n2Cc2cn(CCCCn3c(-c4cccc(OS(=O)(=O)O)c4)nc4ccccc4c3=O)nn2)c1 | 
15 | 159 | 88 | O=c1c2ccccc2nc(-c2ccc(OS(=O)(=O)O)cc2)n1CCCCn1cc(Cn2c(-c3cccc(OS(=O)(=O)O)c3)nc3ccccc3c2=O)nn1 | 
16 | 91 | 103 | O=c1c2ccccc2nc(-c2cccc(OS(=O)(=O)O)c2)n1CCCCn1cc(Cn2c(-c3ccc(OS(=O)(=O)O)cc3)nc3ccccc3c2=O)nn1 | Kd (Coagulation factor XI [3]): 91 µM
17 | 82 | 91 | O=c1c2ccccc2nc(-c2ccc(OS(=O)(=O)O)cc2)n1CCCCn1cc(Cn2c(-c3ccc(OS(=O)(=O)O)cc3)nc3ccccc3c2=O)nn1 | Kd (Coagulation factor XI [3]): 84 µM; 2aPTT (Plasma): 979 µM; inhibition [11]: inactive; inhibition [12]: inactive; inhibition [13]: inactive; inhibition [14]: inactive
18 |  | 94 | O=c1c2ccccc2nc(-c2ccc(OS(=O)(=O)O)cc2)n1CCCCCn1nncc1Cn1c(-c2ccc(OS(=O)(=O)O)cc2)nc2ccccc2c1=O | 
19 | 320 | 91 | O=c1c2ccccc2nc(-c2cccc(OS(=O)(=O)O)c2)n1CCCn1cc(Cn2c(-c3cccc(OS(=O)(=O)O)c3)nc3ccccc3c2=O)nn1 | 

Source: ChEMBL document CHEMBL2321813, “Discovery of allosteric modulators of factor XIa by targeting hydrophobic domains adjacent to its heparin-binding site” (J Med Chem, 2013)
